ChEMBL document CHEMBL4261527, “Benzylsulfanyl benzo-heterocycle amides and hydrazones as new agents against drug-susceptible and resistant Mycobacterium tuberculosis” (Medchemcomm, 2017)
Converted amounts (≈) assume the structure as drawn.

Tests used:
[1] = Cytotoxicity against African green monkey Vero cells assessed as cell viability at 0.02 ug/ml after 72 hrs by CCK8 assay (reference value: 100%); format: cell-based; conditions: chlorocebus sabaeus, read-out: Activity
Outline: (§1)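 Vero cells exposed to 0.01–20 μg/mL compound; vehicle control 0.625% DMSO set as 100%. Result given as percent cell viability.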

[2] = test system: Mycobacterium tuberculosis; test: Antimycobacterial activity against p-aminosalicyclic acid-resistant Mycobacterium tuberculosis ATCC 35821 by resazurin dye based fluorimetric method; format: functional
[3] = Cytotoxicity against African green monkey Vero cells assessed as cell viability at 0.039 ug/ml after 72 hrs by CCK8 assay (reference value: 100%); format: cell-based; conditions: chlorocebus sabaeus, read-out: Activity; outline: as §1
[4] = Cytotoxicity against African green monkey Vero cells assessed as cell viability at 0.078 ug/ml after 72 hrs by CCK8 assay (reference value: 100%); format: cell-based; conditions: chlorocebus sabaeus, read-out: Activity; outline: as §1
[5] = test system: Mycobacterium tuberculosis; test: Antimycobacterial activity against Mycobacterium tuberculosis H37Rv ATCC 27294 measured after 7 days by microplate alamar blue assay; format: functional; conditions: H37Rv ATCC 27294, 168 h
Outline: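 Mtb H37Rv (ATCC 27294) grown in Middlebrook 7H12 broth; MIC read by Microplate Alamar Blue Assay (MABA).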

[6] = test system: Mycobacterium tuberculosis; test: Antimycobacterial activity against drug-susceptible Mycobacterium tuberculosis clinical isolate; format: functional
Outline: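 Clinical isolates coded 960 (drug-susceptible), 330 (MDR) and 431 (XDR); MIC reported in μM.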

[7] = Cytotoxicity against African green monkey Vero cells assessed as cell viability at 0.01 ug/ml after 72 hrs by CCK8 assay (reference value: 100%); format: cell-based; conditions: chlorocebus sabaeus, read-out: Activity; outline: as §1
[8] = Cytotoxicity against African green monkey Vero cells assessed as cell viability at 5 ug/ml after 72 hrs by CCK8 assay (reference value: 100%); format: cell-based; conditions: chlorocebus sabaeus, read-out: Activity; outline: as §1
[9] = Cytotoxicity against African green monkey Vero cells assessed as cell viability at 2.5 ug/ml after 72 hrs by CCK8 assay (reference value: 100%); format: cell-based; conditions: chlorocebus sabaeus, read-out: Activity; outline: as §1
[10] = Stability in human liver microsomes assessed as parent compound remaining after 15 mins by LC-MS/MS analysis; format: ADME, microsome; conditions: read-out: Stability
Outline: (§2)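 Compound incubated with human liver microsomes; percent remaining measured at 15, 30 and 60 min, relative to the amount at 0 min taken as 100%.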

[11] = Cytotoxicity against African green monkey Vero cells assessed as cell viability at 20 ug/ml after 72 hrs by CCK8 assay (reference value: 100%); format: cell-based; conditions: chlorocebus sabaeus, read-out: Activity; outline: as §1
[12] = Stability in human liver microsomes assessed as parent compound remaining after 60 mins by LC-MS/MS analysis; format: ADME, microsome; conditions: read-out: Stability; outline: as §2
[13] = Cytotoxicity against African green monkey Vero cells assessed as cell viability at 0.625 ug/ml after 72 hrs by CCK8 assay (reference value: 100%); format: cell-based; conditions: chlorocebus sabaeus, read-out: Activity; outline: as §1
[14] = Cytotoxicity against African green monkey Vero cells assessed as cell viability at 10 ug/ml after 72 hrs by CCK8 assay (reference value: 100%); format: cell-based; conditions: chlorocebus sabaeus, read-out: Activity; outline: as §1
[15] = Cytotoxicity against African green monkey Vero cells assessed as cell viability at 0.312 ug/ml after 72 hrs by CCK8 assay (reference value: 100%); format: cell-based; conditions: chlorocebus sabaeus, read-out: Activity; outline: as §1
[16] = Stability in human liver microsomes assessed as parent compound remaining after 30 mins by LC-MS/MS analysis; format: ADME, microsome; conditions: read-out: Stability; outline: as §2
[17] = Cytotoxicity against African green monkey Vero cells assessed as cell viability at 0.156 ug/ml after 72 hrs by CCK8 assay (reference value: 100%); format: cell-based; conditions: chlorocebus sabaeus, read-out: Activity; outline: as §1
[18] = Cytotoxicity against African green monkey Vero cells assessed as cell viability at 1.25 ug/ml after 72 hrs by CCK8 assay (reference value: 100%); format: cell-based; conditions: chlorocebus sabaeus, read-out: Activity; outline: as §1

Q: For `O=C(N/N=C/c1ccc(CSc2nc3ccccc3[nH]2)cc1)c1ccncc1`, which viability at 72 h, 0.02 ug/ml [1] is on record?
A: 116%

Q: And the MIC [2]?
A: 0.312 µg/mL (≈ 0.805 µM)

Q: What about the viability at 72 h, 0.039 ug/ml [3] of the same compound?
A: 115%

Q: And the viability at 72 h, 0.078 ug/ml [4]?
A: 116%

Q: What about the MIC [5] of the same compound?
A: 0.23 µM (≈ 0.0891 µg/mL)

Q: What about the MIC [6] of the same compound?
A: 0.2 µM (≈ 0.0775 µg/mL)

Q: And the viability at 72 h, 0.01 ug/ml [7]?
A: 119%

Q: What about the viability at 72 h, 5 ug/ml [8] of the same compound?
A: 113%

Q: And the viability at 72 h, 2.5 ug/ml [9]?
A: 114%

Q: What about the remaining at 0.25 h [10] of the same compound?
A: 76.5%

Q: And the viability at 72 h, 20 ug/ml [11]?
A: 107%

Q: What about the remaining at 1 h [12] of the same compound?
A: 44.6%

Q: And the viability at 72 h, 0.625 ug/ml [13]?
A: 112%

Q: And the viability at 72 h, 10 ug/ml [14]?
A: 107%

Q: What about the viability at 72 h, 0.312 ug/ml [15] of the same compound?
A: 111%

Q: And the remaining at 0.5 h [16]?
A: 62%

Q: What about the viability at 72 h, 0.156 ug/ml [17] of the same compound?
A: 115%

Q: What about the viability at 72 h, 1.25 ug/ml [18] of the same compound?
A: 119%

Q: With `NNC(=O)c1ccncc1` [ISONIAZID] as the compound, how does the MIC [5] read?
A: 0.81 µM (≈ 0.111 µg/mL)

Q: And the MIC [6]?
A: 0.5 µM (≈ 0.0686 µg/mL)

Q: For `O=C(N/N=C/c1ccc(CSc2nc3ccccc3o2)cc1)c1ccncc1`, which viability at 72 h, 0.02 ug/ml [1] is on record?
A: 127%

Q: And the MIC [2]?
A: 0.312 µg/mL (≈ 0.803 µM)

Q: What about the viability at 72 h, 0.039 ug/ml [3] of the same compound?
A: 127%

Q: What about the viability at 72 h, 0.078 ug/ml [4] of the same compound?
A: 119%

Q: And the MIC [5]?
A: 0.24 µM (≈ 0.0932 µg/mL)

Q: And the MIC [6]?
A: 0.2 µM (≈ 0.0777 µg/mL)

Q: What about the viability at 72 h, 0.01 ug/ml [7] of the same compound?
A: 127%

Q: What about the viability at 72 h, 5 ug/ml [8] of the same compound?
A: 123%

Q: And the viability at 72 h, 2.5 ug/ml [9]?
A: 123%

Q: What about the remaining at 0.25 h [10] of the same compound?
A: 90.1%

Q: What about the viability at 72 h, 20 ug/ml [11] of the same compound?
A: 109%

Q: What about the remaining at 1 h [12] of the same compound?
A: 66.6%

Q: And the viability at 72 h, 0.625 ug/ml [13]?
A: 118%

Q: What about the viability at 72 h, 10 ug/ml [14] of the same compound?
A: 130%

Q: What about the viability at 72 h, 0.312 ug/ml [15] of the same compound?
A: 120%

Q: And the remaining at 0.5 h [16]?
A: 76.5%

Q: What about the viability at 72 h, 0.156 ug/ml [17] of the same compound?
A: 122%

Q: What about the viability at 72 h, 1.25 ug/ml [18] of the same compound?
A: 123%

Q: With `O=C(NCc1ccc(CSc2nc3ccccc3s2)cc1)c1cccnc1` as the compound, how does the MIC [5] read?
A: > 128 µM

Q: With `O=C(N/N=C/c1ccc(CSc2nc3ccccc3s2)cc1)c1cccnc1` as the compound, how does the MIC [5] read?
A: > 128 µM

Q: For `O=[N+]([O-])c1cn2c(n1)OC[C@@H](OCc1ccc(OC(F)(F)F)cc1)C2` [PRETOMANID], which MIC [5] is on record?
A: 0.44 µM (≈ 0.158 µg/mL)

Q: For `CO[C@H]1/C=C/O[C@@]2(C)Oc3c(C)c(O)c4c(O)c(c(/C=N/N5CCN(C)CC5)c(O)c4c3C2=O)NC(=O)/C(C)=C\C=C\[C@H](C)[C@H](O)[C@@H](C)[C@@H](O)[C@@H](C)[C@H](OC(C)=O)[C@@H]1C` [RIFAMPIN], which MIC [5] is on record?
A: 0.08 µM (≈ 0.0658 µg/mL)

Q: And the MIC [6]?
A: 0.07 µM (≈ 0.0576 µg/mL)

Q: With `O=C(N/N=C/c1ccc(CSc2nc3ccccc3o2)cc1)c1cccnc1` as the compound, how does the MIC [5] read?
A: 24.8 µM (≈ 9.63 µg/mL)

Q: With `O=C(N/N=C/c1ccc(CSc2nc3ccccc3[nH]2)cc1)c1cccnc1` as the compound, how does the MIC [5] read?
A: 114 µM (≈ 44.3 µg/mL)

Q: Which MIC [5] does the source give for `COc1c(N2C[C@@H]3CCCN[C@@H]3C2)c(F)cc2c(=O)c(C(=O)O)cn(C3CC3)c12` [MOXIFLOXACIN] here?
A: 0.5 µM (≈ 0.201 µg/mL)

Q: For `COc1cc(/C=N/NC(=O)c2ccncc2)ccc1O` [FTIVAZIDE], which viability at 72 h, 0.02 ug/ml [1] is on record?
A: 105%

Q: What about the MIC [2] of the same compound?
A: 0.312 µg/mL (≈ 1.15 µM)

Q: What about the viability at 72 h, 0.078 ug/ml [4] of the same compound?
A: 114%

Q: What about the MIC [6] of the same compound?
A: 0.25 µM (≈ 0.0678 µg/mL)

Q: And the viability at 72 h, 0.01 ug/ml [7]?
A: 95%

Q: What about the viability at 72 h, 5 ug/ml [8] of the same compound?
A: 100%

Q: What about the viability at 72 h, 2.5 ug/ml [9] of the same compound?
A: 110%

Q: And the viability at 72 h, 20 ug/ml [11]?
A: 90%

Q: And the viability at 72 h, 0.625 ug/ml [13]?
A: 100%

Q: And the viability at 72 h, 10 ug/ml [14]?
A: 95%

Q: What about the viability at 72 h, 0.312 ug/ml [15] of the same compound?
A: 103%

Q: What about the viability at 72 h, 0.156 ug/ml [17] of the same compound?
A: 96%

Q: What about the viability at 72 h, 1.25 ug/ml [18] of the same compound?
A: 105%

Q: Which results are given for `O=C(N/N=C/c1ccc(CSc2nc3ccccc3s2)cc1)c1ccncc1`?
A: viability at 72 h, 0.02 ug/ml [1]: 103%; MIC [2]: 0.625 µg/mL (≈ 1.55 µM); viability at 72 h, 0.039 ug/ml [3]: 99%; viability at 72 h, 0.078 ug/ml [4]: 99%; MIC [5]: 0.24 µM (≈ 0.0971 µg/mL); MIC [6]: 0.2 µM (≈ 0.0809 µg/mL); viability at 72 h, 0.01 ug/ml [7]: 97%; viability at 72 h, 5 ug/ml [8]: 103%; viability at 72 h, 2.5 ug/ml [9]: 101%; remaining at 0.25 h [10]: 76.3%; viability at 72 h, 20 ug/ml [11]: 91%; remaining at 1 h [12]: 34%; viability at 72 h, 0.625 ug/ml [13]: 94%; viability at 72 h, 10 ug/ml [14]: 96%; viability at 72 h, 0.312 ug/ml [15]: 98%; remaining at 0.5 h [16]: 57.2%; viability at 72 h, 0.156 ug/ml [17]: 97%; viability at 72 h, 1.25 ug/ml [18]: 103%

Q: Which MIC [5] does the source give for `O=C(NCc1ccc(CSc2nc3ccccc3o2)cc1)c1cccnc1` here?
A: 58.2 µM (≈ 21.9 µg/mL)

Q: Which MIC [5] does the source give for `O=C(NCc1ccc(CSc2nc3ccccc3s2)cc1)c1ccncc1` here?
A: > 128 µM

Q: Which results are given for `O=C(NCc1ccc(CSc2nc3ccccc3o2)cc1)c1ccncc1`?
A: MIC [5]: 0.9 µM (≈ 0.338 µg/mL); MIC [6]: 16 µM (≈ 6.01 µg/mL)

Q: With `O=C(NCc1ccc(CSc2nc3ccccc3[nH]2)cc1)c1cccnc1` as the compound, how does the MIC [5] read?
A: 60.3 µM (≈ 22.6 µg/mL)

Q: With `CN[C@@H]1[C@H](O[C@H]2[C@H](O[C@H]3[C@H](O)[C@@H](O)[C@H](N=C(N)N)[C@@H](O)[C@@H]3N=C(N)N)O[C@@H](C)[C@]2(O)C=O)O[C@@H](CO)[C@H](O)[C@H]1O` [STREPTOMYCIN] as the compound, how does the MIC [5] read?
A: 0.48 µM (≈ 0.279 µg/mL)

Q: For `O=C(NCc1ccc(CSc2nc3ccccc3[nH]2)cc1)c1ccncc1`, which MIC [5] is on record?
A: 120 µM (≈ 45.1 µg/mL)
